Experimental data published in ChEMBL document CHEMBL1154160, “Synthesis, antiviral activity, and stability of nucleoside analogs containing tricyclic bases” (Eur J Med Chem, 2009).

Assays:
CCRF-CEM = assay: (§1) Cytotoxicity against human CEM cells; assay type: cell-based; settings: ccrf-cem
[1] = test system: Human immunodeficiency virus; assay: Antiviral activity against HIV in human PBM cells; settings: Human immunodeficiency virus 1, PBMC
Vero = assay: (§2) Cytotoxicity against african green monkey Vero cells; assay type: cell-based; settings: chlorocebus sabaeus, vero
Hepatitis C virus = assay: Antiviral activity against HCV in human Huh7 cells by RNA replicon assay; assay type: functional, organism-based, Hepacivirus hominis; settings: Huh-7
PBMC = assay: (§3) Cytotoxicity against human PBMC cells; assay type: cell-based; settings: pbmc
[2] = as §1; assay type: cell-based, CCRF-CEM; settings: CEM (CCRF-CEM) cells
[3] = as §2; assay type: cell-based; settings: chlorocebus sabaeus, Vero cells
[4] = as §3; assay type: cell-based; settings: PBMC cells
Human alphaherpesvirus 1 = assay: Antiviral activity against HSV1 F in african green monkey Vero cells by plaque reduction assay; assay type: functional, organism-based; settings: Human alphaherpesvirus 1, strain F
[5] = Stability in methanol assessed as 3'-azido-3'-deoxyguanosine levels after 72 hrs; assay type: physicochemical
Method in brief: (§4)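 Analogs were diluted from a freshly made stock into water and into methanol, with one half held at room temperature and the other at 4°C. Samples were injected at intervals: every 15 min for 2 hr, then hourly, daily and weekly. LC-MS/MS used a C18 column at 30°C with a formate pH 3 (or water)/methanol gradient, ESI-positive SRM. Released guanine-analog was quantified against 10–1000 nM standard curves.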

[6] = Stability in water assessed as half life; assay type: physicochemical; settings: buffer; method in brief: as §4

SMILES | CC50 (CCRF-CEM) [µM] | EC50 [1] [µM] | EC90 [1] [µM] | CC50 (Vero) [µM] | EC50 (Hepatitis C virus) [µM] | EC90 (Hepatitis C virus) [µM] | CC50 (PBMC) [µM] | CC50 [2] [µM] | CC50 [3] [µM] | CC50 [4] [µM] | EC50 (Human alphaherpesvirus 1) [µM] | EC90 (Human alphaherpesvirus 1) [µM] | Activity [5] [%] | t1/2 [6] [min]
Cc1ccc(-c2cn3c(=O)c4ncn([C@H]5C=C[C@@H](CO)C5)c4nc3[nH]2)cc1 | > 100 | 5 | 30.1 | > 100 | > 10 | > 10 | > 100 |  |  |  |  |  |  | 
C[C@@]1(O)[C@H](O)[C@@H](CO)O[C@H]1n1cnc2c(=O)[nH]c(N)nc21 [2'-B-METHYL-GUANOSINE] |  | > 100 | > 100 |  | 2.3 | 7.8 |  | > 100 | > 100 | > 100 |  |  |  | 
COc1ccc(-c2cn3c(O)c4ncn(COCCO)c4nc3n2)cc1 |  |  |  |  |  |  |  |  |  |  | 12.2 | 23.7 |  | 
O=c1c2ncn([C@H]3C=C[C@@H](CO)C3)c2nc2[nH]c(-c3ccc(Br)cc3)cn12 | > 100 | 12.3 | 43.2 | > 100 | > 10 | > 10 | > 100 |  |  |  |  |  |  | 
COc1ccccc1-c1cn2c(=O)c3ncn([C@H]4CO[C@@H](CO)O4)c3nc2[nH]1 | > 100 | 8.5 | 26.8 | > 100 | > 10 | > 10 | > 100 |  |  |  |  |  |  | 
COc1ccc(-c2cn3c(=O)c4ncn([C@@H]5O[C@H](CO)[C@@H](O)[C@@]5(C)O)c4nc3[nH]2)cc1 | > 100 | > 100 | > 100 | > 100 | ≥ 10 | > 10 | > 100 |  |  |  |  |  |  | 
COc1cccc(-c2cn3c(=O)c4ncn([C@H]5CO[C@@H](CO)O5)c4nc3[nH]2)c1 | > 100 | 20.7 | 89.6 | > 100 | > 10 | > 10 | > 100 |  |  |  |  |  |  | 
O=c1c2ncn([C@H]3C=C[C@@H](CO)C3)c2nc2[nH]c(-c3ccsc3)cn12 | > 100 | 2.6 | 15.5 | > 100 | > 10 | > 10 | > 100 |  |  |  |  |  |  | 
COc1ccc(-c2cn3c(=O)c4ncn([C@H]5C[C@H](N=[N+]=[N-])[C@@H](CO)O5)c4nc3[nH]2)cc1 | 13.5 | 1.3 | 7 | > 100 | > 10 | > 10 | 56.7 |  |  |  |  |  |  | 
CN(C)c1ccc(-c2cn3c(=O)c4ncn([C@@H]5O[C@H](CO)[C@@H](O)[C@@]5(C)O)c4nc3[nH]2)cc1 | > 100 |  |  | > 100 |  |  |  |  |  |  |  |  |  | 
COc1ccc(-c2cn3c(=O)c4ncn([C@H]5CO[C@@H](CO)O5)c4nc3[nH]2)cc1 | > 100 | 3.45 | 23.9 | > 100 | > 10 | > 10 | > 100 |  |  |  |  |  |  | 
COc1ccc(-c2cn3c(=O)c4ncn([C@H]5C=C[C@@H](CO)C5)c4nc3[nH]2)cc1 | > 100 | 0.62 | 4.9 | > 100 | > 10 | > 10 | > 100 |  |  |  |  |  |  | 
CCN(CC)c1ccc(-c2cn3c(=O)c4ncn([C@H]5C[C@H](N=[N+]=[N-])[C@@H](CO)O5)c4nc3[nH]2)cc1 | 14.1 | 0.04 | 0.34 | 72.8 | > 10 | > 10 | > 100 |  |  |  |  |  | 1 | 25
C[C@@]1(O)[C@H](O)[C@@H](CO)O[C@H]1n1cnc2c(=O)n3cc(-c4ccsc4)[nH]c3nc21 | > 100 | > 100 | > 100 | > 100 | ≥ 10 | > 10 | > 100 |  |  |  |  |  |  | 
[N-]=[N+]=Nc1ccc(-c2cn3c(=O)c4ncn([C@H]5CO[C@@H](CO)O5)c4nc3[nH]2)cc1 | > 100 | 2.6 | 11.4 | > 100 | > 10 | > 10 | > 100 |  |  |  |  |  |  | 
O=c1c2ncn([C@H]3CO[C@@H](CO)O3)c2nc2[nH]c(-c3ccsc3)cn12 | > 100 | 0.91 | 6.6 | > 100 | > 10 | > 10 | > 100 |  |  |  |  |  |  | 
O=c1c2ncn([C@H]3CO[C@@H](CO)O3)c2nc2[nH]c(-c3ccc(Cl)cc3)cn12 | > 100 | > 100 | > 100 | > 100 | > 10 | > 10 | > 100 |  |  |  |  |  |  | 
CN(C)c1ccc(-c2cn3c(=O)c4ncn([C@H]5C=C[C@@H](CO)C5)c4nc3[nH]2)cc1 | > 100 | 0.11 | 0.47 | > 100 | > 10 | > 10 | 24 |  |  |  |  |  |  | 

SMILES | CC50 (CCRF-CEM) [µM] | EC50 [1] [µM] | EC90 [1] [µM] | CC50 (Vero) [µM] | EC50 (Hepatitis C virus) [µM] | EC90 (Hepatitis C virus) [µM] | CC50 (PBMC) [µM] | CC50 [2] [µM] | CC50 [3] [µM] | CC50 [4] [µM] | EC50 (Human alphaherpesvirus 1) [µM] | EC90 (Human alphaherpesvirus 1) [µM] | Activity [5] [%] | t1/2 [6] [min]
O=c1c2ncn([C@H]3C=C[C@@H](CO)C3)c2nc2[nH]c(-c3cccs3)cn12 | > 100 | 0.64 | 7.1 | > 100 | > 10 | > 10 | > 100 |  |  |  |  |  |  | 
C[C@@]1(O)[C@H](O)[C@@H](CO)O[C@H]1n1cnc2c(=O)n3cc(-c4cccs4)[nH]c3nc21 | > 100 | > 100 | > 100 | 44.3 | 6.9 | 25.6 | > 100 |  |  |  |  |  |  | 
O=c1c2ncn([C@H]3CO[C@@H](CO)O3)c2nc2[nH]c(-c3ccccc3)cn12 | > 100 | 7.1 | 43.5 | > 100 | > 10 | > 10 | > 100 |  |  |  |  |  |  | 
CCc1cn2c(=O)c3ncn([C@H]4CO[C@@H](CO)O4)c3nc2[nH]1 | > 100 | 31.5 | > 100 | > 100 | > 10 | > 10 | > 100 |  |  |  |  |  |  | 
N#Cc1ccc(-c2cn3c(=O)c4ncn([C@H]5CO[C@@H](CO)O5)c4nc3[nH]2)cc1 | > 100 | 69.3 | > 100 | > 100 | > 10 | > 10 | > 100 |  |  |  |  |  |  | 
Nc1nc2c(ncn2[C@H]2CO[C@@H](CO)O2)c(=O)[nH]1 | > 100 | 0.51 | 2.4 | > 100 | > 10 | > 10 | > 100 |  |  |  |  |  |  | 
Cc1ccc(-c2cn3c(=O)c4ncn([C@H]5CO[C@@H](CO)O5)c4nc3[nH]2)cc1 | > 100 | 4.9 | 23.9 | > 100 | > 10 | > 10 | > 100 |  |  |  |  |  |  | 
CN(C)c1ccc(-c2cn3c(=O)c4ncn([C@H]5C[C@H](N=[N+]=[N-])[C@@H](CO)O5)c4nc3[nH]2)cc1 | 74.6 | 0.14 | 0.54 | > 100 | > 10 | > 10 | > 100 |  |  |  |  |  |  | 
Nc1nc2c(ncn2[C@H]2C=C[C@@H](CO)C2)c(=O)[nH]1 [CARBOVIR] | > 100 | 0.043 | 0.29 | > 100 | > 10 | > 10 | 7 |  |  |  |  |  |  | 
CCc1cn2c(=O)c3ncn([C@@H]4O[C@H](CO)[C@@H](O)[C@@]4(C)O)c3nc2[nH]1 |  | > 100 | > 100 |  | > 10 | > 10 |  | > 100 | > 100 | > 100 |  |  |  | 
O=c1c2ncn([C@H]3CO[C@@H](CO)O3)c2nc2[nH]c(-c3cccs3)cn12 | > 100 | 3 | 16 | > 100 | > 10 | > 10 | > 100 |  |  |  |  |  |  | 
CCN(CC)c1ccc(-c2cn3c(=O)c4ncn([C@H]5CO[C@@H](CO)O5)c4nc3[nH]2)cc1 | 80.8 | 0.25 | 1.25 | 63 | > 10 | > 10 | > 100 |  |  |  |  |  |  | 
CCN(CC)c1ccc(-c2cn3c(=O)c4ncn([C@H]5C=C[C@@H](CO)C5)c4nc3[nH]2)cc1 | > 100 | 0.13 | 0.65 | > 100 | > 10 | > 10 | > 100 |  |  |  |  |  |  | 
CN(C)c1ccc(-c2cn3c(=O)c4ncn([C@H]5CO[C@@H](CO)O5)c4nc3[nH]2)cc1 | > 100 | 0.61 | 1.5 | > 100 | > 10 | > 10 | > 100 |  |  |  |  |  |  | 
O=c1c2ncn([C@H]3CO[C@@H](CO)O3)c2nc2[nH]c(-c3ccc(F)cc3)cn12 | > 100 | 43.5 | > 100 | > 100 | > 10 | > 10 | > 100 |  |  |  |  |  |  | 
O=c1c2ncn([C@H]3CO[C@@H](CO)O3)c2nc2[nH]c(-c3ccc(F)cc3F)cn12 | > 100 | 14.7 | 51.8 | > 100 | > 10 | > 10 | > 100 |  |  |  |  |  |  | 
[N-]=[N+]=N[C@H]1C[C@H](n2cnc3c(=O)n4cc(-c5ccccc5)[nH]c4nc32)O[C@@H]1CO | 21.8 | 8.4 | 94.1 | > 100 | > 10 | > 10 | 69.6 |  |  |  |  |  |  | 
